Measurements: publication PMC11437091 (Scientific Reports, 2024)

Key:
MDA-MB-231 cells = experiment: flow cytometry binding of EDBp-Cy5 to cells; assay type: cell-based; conditions: 1 µM, 37 °C, 60 min
How it was run: (§1)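 Cells were grown in DMEM with 10% FBS at 37 °C and 5% CO2, then seeded at 1 × 10^6 cells/ml in 6-well plates. They were stained with 1 µM Cy5-labelled test compound, or a Cy5-labelled cyclic control peptide, for 60 min at 37 °C. Cells were washed three times with PBS and analysed by flow cytometry for Cy5 signal.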

MCF7 cells = experiment: flow cytometry binding of EDBp-Cy5 to cells; assay type: cell-based; conditions: 1 µM, 37 °C, 60 min
How it was run: as §1

EMT6 cells = experiment: flow cytometry binding of EDBp-Cy5 to cells; assay type: cell-based; conditions: 1 µM, 37 °C, 60 min
How it was run: as §1

[1] = tested on: EDB-FN in MDA-MB-231 cells; experiment: confocal immunofluorescence colocalization with EDB-FN; assay type: cell-based; conditions: confocal microscopy, 1 µM, 37 °C, 2 h
How it was run: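 MDA-MB-231 cells were seeded at 1 × 10^5 cells/ml in confocal dishes. They were incubated with 1 µM Cy5-labelled test compound for 2 h at 37 °C, washed six times with PBST, and fixed in 4% paraformaldehyde. Permeabilization used 0.25% Triton X-100 and blocking used 5% BSA for 30 min. Anti-EDB-FN mAb (1:1000) was applied overnight at 4 °C. Alexa Fluor 488 anti-rabbit (4 µg/mL) was applied 1 h at RT. Nuclei were stained with DAPI and imaged by confocal microscopy.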

[2] = tested on: subcutaneous MDA-MB-231-luc tumor; experiment: NIRF imaging, subcutaneous tumor model mice; assay type: in vivo
How it was run: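 Female BALB/c-nude mice, 6 weeks old, received 1 × 10^6 MDA-MB-231-luc cells s.c. in PBS with 30% matrigel. The Cy5-labelled test compound (1 µmol) was injected i.v. via tail vein. IVIS whole-body imaging at 48 h used excitation 640 nm and emission 680 nm. Luminescence was read from 10 min after i.p. luciferin 150 mg/kg. Organs and tumour were imaged ex vivo after euthanasia, with semiquantitative fluorescence intensity, n = 3.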

AVRTSAD-PEG4-K-Cy5 [EDBp-Cy5]
cell binding ability (MDA-MB-231 cells): high
cell binding ability (MCF7 cells): moderate
cell binding ability (EMT6 cells): moderate
colocalization with EDB-FN [1]: colocalized with EDB-FN
enrichment in subcutaneous tumor (NIRF imaging) ([2]; 48 h after i.v. injection of 1 µmol, whole-body imaging): significantly enriched
ex vivo distribution in main organs and tumor (NIRF) ([2]; 48 h after injection, organs collected, n = 3): observed mainly in the kidney and subcutaneous tumor
